Test results taken from the RNAGym collection of RNA variant scans (doi:10.1126/science.aae0568).
Fewer inactive variants are shown than the library holds.

B1: tRNA (parent)
chain: GUUCCGUUGGCGUAAUGGUAACGCGUCUCCCUCCUAAGGAGAAGACUGCGGGUUCGAGUCCCGUACGGAACG

Variants of: B1
Assay: yeast fitness relative to wild type (ratio to wild type); higher = fitter; tRNA-Arg(CCU), competitive growth, 37 C, YPD
Method in brief: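 Changes in genotype frequencies gave Darwinian fitness relative to wild type. Frequencies were read by 100-nucleotide paired-end sequencing of gene amplicons before and after pooled Saccharomyces cerevisiae strains, carrying tRNA-Arg(CCU) gene variants at the native locus, were competed in YPD at 37°C for 24 hours in six replicates. A genotype was kept only with ≥ 100 starting reads, and estimates < 0.5 were set to 0.5.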

Variant	yeast fitness
GUUCCGUUGGCGUAAUGGUAACGCGUCUCCCUCCUAAGGAGAAGACUGCGGGUCCGAGUUCCGUACGGAACG	0.546
GUUCCGUUGGCGUAAUGGUAACGCGUCUCCCUCCUAAGGAGAAGACUGCGGGUACGAGUCUCGUACGGAACG	0.715
GUUCCGUUGGCGUAAUGGUAACGCGUCUCCCUCCUAAGGAGAAGACUGCGGGUGCGAGUCCCGUUCGGAACG	≤ 0.5
GUUCCGUUGGCGUAAUGGUAACGCGUCUCCCUCCUAAGGAGAAGACUGCGGGUUAGAGUCCCGUACGGACCG	0.807
GUUCCGUUGGCGUAAUGGUAACGCGUCUCCCUCCUAAGGAGAAGACUGCGGGUUAGUGUCCCGUAUGGAACG	0.574
GUUCCGUUGGCGUAAUGGUAACGCGUCUCCCUCCUAAGGAGAAGACUGCGGGUACGAGUCCCGUUUGGAACG	≤ 0.5
GUUCCGUUGGCGUAAUGGUAACGCGUCUCCCUCCUAAGGAGAAGACUGCGGGUACGAGUGCCGUAUGGAACG	≤ 0.5
GUUCCGUUGGCGUAAUGGUAACGCGUCUCCCUCCUAAGGAGAAGACUGCGGGUACGAGUCCCGUACGGAGCG	0.702
GUUCCGUUGGCGUAAUGGUAACGCGUCUCCCUCCUAAGGAGAAGACUGCGGGUACGAGUCCCGUACGGAUCG	0.768
GUUCCGUUGGCGUAAUGGUAACGCGUCUCCCUCCUAAGGAGAAGACUGCGGGUCCGUGUACCGUACGCAACG	≤ 0.5
GUUCCGUUGGCGUAAUGGUAACGCGUCUCCCUCCUAAGGAGAAGACUGCGGGUAAGAGUCCCGUAGGGACCG	≤ 0.5
GUUCCGUUGGCGUAAUGGUAACGCGUCUCCCUCCUAAGGAGAAGACUGCGGGUACGAGUCGCGUACGGCACG	0.57
GUUCCGUUGGCGUAAUGGUAACGCGUCUCCCUCCUAAGGAGAAGACUGCGGGUCCCAAUCCCGUACGGAACG	0.55
GUUCCGUUGGCGUAAUGGUAACGCGUCUCCCUCCUAAGGAGAAGACUGCGGGUCCGAGUCCUGUACGCAACG	≤ 0.5
GUUCCGUUGGCGUAAUGGUAACGCGUCUCCCUCCUAAGGAGAAGACUGCGGGUUAGAGUCCCGUCCGAAACG	≤ 0.5
GUUCCGUUGGCGUAAUGGUAACGCGUCUCCCUCCUAAGGAGAAGACUGCGGGUCCGGGUGCCGUACGGAACG	0.787
GUUCCGUUGGCGUAAUGGUAACGCGUCUCCCUCCUAAGGAGAAGACUGCGGGUCCGAGUCGCGUACGGAACG	0.713
GUUCCGUUGGCGUAAUGGUAACGCGUCUCCCUCCUAAGGAGAAGACUGCGGGUCCGAGUCACGUACGGAACG	0.776
GUUCCGUUGGCGUAAUGGUAACGCGUCUCCCUCCUAAGGAGAAGACUGCGGGUCCGAGUCUCGUACGGAACG	0.868

Variant	yeast fitness
GUUCCGUUGGCGUAAUGGUAACGCGUCUCCCUCCUAAGGAGAAGACUGCGGGUUAGCGUCCCGCUCGGAACG	0.527
GUUCCGUUGGCGUAAUGGUAACGCGUCUCCCUCCUAAGGAGAAGACUGCGGGUACGAGUCCCGUACCAAACG	≤ 0.5
GUUCCGUUGGCGUAAUGGUAACGCGUCUCCCUCCUAAGGAGAAGACUGCGGGUCCGAGUCCCGUACGGGGCG	0.566
GUUCCGUUGGCGUAAUGGUAACGCGUCUCCCUCCUAAGGAGAAGACUGCGGGUACGAGUCCCGUACAGAACG	0.656
GUUCCGUUGGCGUAAUGGUAACGCGUCUCCCUCCUAAGGAGAAGACUGCGGGUACGAGUCCCGUAUGGAACG	0.729
GUUCCGUUGGCGUAAUGGUAACGCGUCUCCCUCCUAAGGAGAAGACUGCGGGUACGAGUCCCGUAAGGAACG	0.528
GUUCCGUUGGCGUAAUGGUAACGCGUCUCCCUCCUAAGGAGAAGACUGCGGGGUCGAGUCCCGCACGGAACG	0.669
GUUCCGUUGGCGUAAUGGUAACGCGUCUCCCUCCUAAGGAGAAGACUGCGGGUCCGAGUCCCGUAAGGAACG	0.595
GUUCCGUUGGCGUAAUGGUAACGCGUCUCCCUCCUAAGGAGAAGACUGCGGGUACGAGCCCCGUACGGAACG	0.613
GUUCCGUUGGCGUAAUGGUAACGCGUCUCCCUCCUAAGGAGAAGACUGCGGGUUAGAGUCCCGUACGGUACG	0.694
GUUCCGUUGGCGUAAUGGUAACGCGUCUCCCUCCUAAGGAGAAGACUGCGGGUACGAGUCCCGUACGGAACG	0.659
GUUCCGUUGGCGUAAUGGUAACGCGUCUCCCUCCUAAGGAGAAGACUGCGGGUGCGAGUCCCGUACGGAACG	0.641
GUUCCGUUGGCGUAAUGGUAACGCGUCUCCCUCCUAAGGAGAAGACUGCGGGUCCGAGUCCCGUACGGAACG	0.806
GUUCCGUUGGCGUAAUGGUAACGCGUCUCCCUCCUAAGGAGAAGACUGCGGGUUAGAGUACCGUACGGAACG	0.624
GUUCCGUUGGCGUAAUGGUAACGCGUCUCCCUCCUAAGGAGAAGACUGCGGGUCCGAGUCCCGUCCGGAACG	0.862
GUUCCGUUGGCGUAAUGGUAACGCGUCUCCCUCCUAAGGAGAAGACUGCGGGUCCGAGUCCCGUGCGGAACG	0.97
GUUCCGUUGGCGUAAUGGUAACGCGUCUCCCUCCUAAGGAGAAGACUGCGGGUGCGAGUCACGUACGGAACG	≤ 0.5
GUUCCGUUGGCGUAAUGGUAACGCGUCUCCCUCCUAAGGAGAAGACUGCGGGUGCGAGUCGCGUACGGAACG	≤ 0.5
GUUCCGUUGGCGUAAUGGUAACGCGUCUCCCUCCUAAGGAGAAGACUGCGGGUACCAGUCCCGUACGGAACG	0.691
